Publication PMC9753537 (ACS Omega, 2022)

Biological target: urease (Canavalia ensiformis, UniProt P07374)
Experiment: In vitro urease inhibition assay
Format: biochemical
Summary of the method: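 Enzyme preincubated with test compound in phosphate buffer (pH 6.8) for 10 min at 37 °C, then phenol and alkali reagents added. Absorbance read at 625 nm, with thiourea as the standard inhibitor. Percent inhibition calculated from absorbance, run in triplicate.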

Chain of urease (P07374 whole entry, looked up): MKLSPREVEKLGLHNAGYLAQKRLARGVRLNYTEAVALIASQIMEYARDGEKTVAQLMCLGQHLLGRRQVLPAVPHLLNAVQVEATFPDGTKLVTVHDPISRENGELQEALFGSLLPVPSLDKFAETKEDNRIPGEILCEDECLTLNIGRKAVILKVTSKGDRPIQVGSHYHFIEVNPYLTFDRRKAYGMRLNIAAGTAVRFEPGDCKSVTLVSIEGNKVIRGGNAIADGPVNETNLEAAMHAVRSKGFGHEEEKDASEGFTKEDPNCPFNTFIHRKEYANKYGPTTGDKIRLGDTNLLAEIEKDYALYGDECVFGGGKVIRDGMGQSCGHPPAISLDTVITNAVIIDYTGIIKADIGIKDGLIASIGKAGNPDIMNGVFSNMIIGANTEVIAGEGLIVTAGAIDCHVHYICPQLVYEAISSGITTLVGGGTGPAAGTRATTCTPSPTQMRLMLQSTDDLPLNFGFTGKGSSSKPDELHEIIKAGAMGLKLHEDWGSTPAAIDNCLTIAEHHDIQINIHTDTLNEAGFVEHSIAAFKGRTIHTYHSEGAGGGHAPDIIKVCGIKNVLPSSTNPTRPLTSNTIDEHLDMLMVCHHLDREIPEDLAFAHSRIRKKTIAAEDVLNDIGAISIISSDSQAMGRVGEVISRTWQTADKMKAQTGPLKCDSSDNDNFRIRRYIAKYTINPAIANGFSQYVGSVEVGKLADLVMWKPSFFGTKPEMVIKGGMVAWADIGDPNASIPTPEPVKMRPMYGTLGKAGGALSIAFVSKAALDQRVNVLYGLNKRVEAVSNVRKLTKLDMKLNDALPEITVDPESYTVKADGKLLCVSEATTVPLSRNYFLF

## CC(C(=O)NN=Cc1cccc2ccccc12)c1ccc(-c2ccccc2)c(F)c1 (stereo not drawn) [Compound 4, 2-(2-Fluoro-[1,1′-biphenyl]-4-yl)-N′-(naphthalen-1-ylmethylene)propanehydrazide]
  IC50: 53.7 ± 3.81 µM

## CC(C(=O)NN=Cc1ccc(O)c(O)c1O)c1ccc(-c2ccccc2)c(F)c1 (stereo not drawn) [Compound 5, 2-(2-Fluoro-[1,1′-biphenyl]-4-yl)-N′-(2,3,4-trihydroxybenzylidene)propanehydrazide]
  IC50: 25.1 ± 1.13 µM

## CC(C(=O)NN=Cc1ccc(Br)cc1F)c1ccc(-c2ccccc2)c(F)c1 (stereo not drawn) [Compound 23, N′-(4-Bromo-2-fluorobenzylidene)-2-(2-fluoro-[1,1′-biphenyl]-4-yl)propanehydrazide]
  IC50: 86.9 ± 8.71 µM

## COc1ccc(C=NNC(=O)C(C)c2ccc(-c3ccccc3)c(F)c2)c(F)c1 (stereo not drawn) [Compound 21, N′-(2-Fluoro-4-methoxybenzylidene)-2-(2-fluoro-[1,1′-biphenyl]-4-yl)propanehydrazide]
  IC50: 89.7 ± 8.35 µM

## CCOc1ccc(C=NNC(=O)C(C)c2ccc(-c3ccccc3)c(F)c2)c(OC)c1 (stereo not drawn) [Compound 11, N′-(4-Ethoxy-2-methoxybenzylidene)-2-(2-fluoro-[1,1′-biphenyl]-4-yl)propanehydrazide]
  IC50: 52.7 ± 3.56 µM

## CC(C(=O)NN=Cc1ccccc1[N+](=O)[O-])c1ccc(-c2ccccc2)c(F)c1 (stereo not drawn) [Compound 31, N′-(2-Nitrobenzylidene)-2-(2-fluoro-[1,1′-biphenyl]-4-yl)propanehydrazide]
  IC50: 28.1 ± 1.26 µM

## COc1ccc(OC)c(C=NNC(=O)C(C)c2ccc(-c3ccccc3)c(F)c2)c1 (stereo not drawn) [Compound 24, N′-(2,5-Dimethoxybenzylidene)-2-(2-fluoro-[1,1′-biphenyl]-4-yl)propanehydrazide]
  IC50: 79.2 ± 7.94 µM

## CC(C(=O)NN=Cc1ccc(O)c(Br)c1)c1ccc(-c2ccccc2)c(F)c1 (stereo not drawn) [Compound 27, N′-(3-Bromo-4-hydroxybenzylidene)-2-(2-fluoro-[1,1′-biphenyl]-4-yl)propanehydrazide]
  IC50: 80 ± 8.61 µM

## COc1cc(C=NNC(=O)C(C)c2ccc(-c3ccccc3)c(F)c2)ccc1F (stereo not drawn) [Compound 12, N′-(4-Fluoro-3-methoxybenzylidene)-2-(2-fluoro-[1,1′-biphenyl]-4-yl)propanehydrazide]
  IC50: 56.1 ± 4.89 µM

## CC(C(=O)NN=Cc1ccc(-c2ccccc2)c(F)c1)c1ccc(-c2ccccc2)c(F)c1 (stereo not drawn) [Compound 28, 2-(2-Fluoro-[1,1′-biphenyl]-4-yl)-N′-((2-fluoro-[1,1′-biphenyl]-4-yl)methylene)propanehydrazide]
  IC50: 58.5 ± 4.28 µM

## COc1ccc(Br)cc1C=NNC(=O)C(C)c1ccc(-c2ccccc2)c(F)c1 (stereo not drawn) [Compound 8, N′-(5-Bromo-2-methoxybenzylidene)-2-(2-fluoro-[1,1′-biphenyl]-4-yl)propanehydrazide]
  IC50: 58.3 ± 3.34 µM

## COc1ccccc1C=NNC(=O)C(C)c1ccc(-c2ccccc2)c(F)c1 (stereo not drawn) [Compound 19, 2-(2-Fluoro-[1,1′-biphenyl]-4-yl)-N′-(2-methoxybenzylidene)propanehydrazide]
  IC50: 55.7 ± 3.82 µM

## CC(C(=O)NN=Cc1cccc([N+](=O)[O-])c1)c1ccc(-c2ccccc2)c(F)c1 (stereo not drawn) [Compound 7, 2-(2-Fluoro-[1,1′-biphenyl]-4-yl)-N′-(3-nitrobenzylidene)propanehydrazide]
  IC50: 29.2 ± 1.12 µM

## COc1ccc(/C=N/NC(=O)C(C)c2ccc(-c3ccccc3)c(F)c2)c(Cl)c1OC (stereo not drawn) [Compound 16, (E)-N′-(2-Chloro-3,4-dimethoxybenzylidene)-2-(2-fluoro-[1,1′-biphenyl]-4-yl)propanehydrazide]
  IC50: 55.7 ± 3.82 µM

## CC(C(=O)NN=Cc1cccc(O)c1O)c1ccc(-c2ccccc2)c(F)c1 (stereo not drawn) [Compound 30, N′-(2,3-Dihydroxybenzylidene)-2-(2-fluoro-[1,1′-biphenyl]-4-yl)propanehydrazide]
  IC50: 18.9 ± 0.61 µM

## COc1cccc(OC)c1C=NNC(=O)C(C)c1ccc(-c2ccccc2)c(F)c1 (stereo not drawn) [Compound 14, N′-(2,6-Dimethoxybenzylidene)-2-(2-fluoro-[1,1′-biphenyl]-4-yl)propanehydrazide]
  IC50: 55.7 ± 3.71 µM

## CC(C(=O)NN=Cc1cc([N+](=O)[O-])ccc1Cl)c1ccc(-c2ccccc2)c(F)c1 (stereo not drawn) [Compound 10, N′-(2-Chloro-5-nitrobenzylidene)-2-(2-fluoro-[1,1′-biphenyl]-4-yl)propanehydrazide]
  IC50: 50.7 ± 5.17 µM

## CC(C(=O)NN=Cc1cccc(C(F)(F)F)c1)c1ccc(-c2ccccc2)c(F)c1 (stereo not drawn) [Compound 25, 2-(2-Fluoro-[1,1′-biphenyl]-4-yl)-N′-(3-(trifluoromethyl)benzylidene)propanehydrazide]
  IC50: 59.5 ± 4.28 µM

## CC(C(=O)NN=Cc1ccc(Br)cc1)c1ccc(-c2ccccc2)c(F)c1 (stereo not drawn) [Compound 20, N′-(4-Bromobenzylidene)-2-(2-fluoro-[1,1′-biphenyl]-4-yl)propanehydrazide]
  IC50: 58.8 ± 3.99 µM

## COc1ccc(C=NNC(=O)C(C)c2ccc(-c3ccccc3)c(F)c2)c(OC)c1OC (stereo not drawn) [Compound 9, 2-(2-Fluoro-[1,1′-biphenyl]-4-yl)-N′-(2,3,4-trimethoxybenzylidene)propanehydrazide]
  IC50: 55.8 ± 3.04 µM

## COc1cc(C=NNC(=O)C(C)c2ccc(-c3ccccc3)c(F)c2)ccc1Oc1ccccc1 (stereo not drawn) [Compound 18, 2-(2-Fluoro-[1,1′-biphenyl]-4-yl)-N′-(3-methoxy-4-phenoxybenzylidene)propanehydrazide]
  IC50: 26.5 ± 0.44 µM

## CC(C(=O)N/N=C/c1ccc([N+](=O)[O-])cc1)c1ccc(-c2ccccc2)c(F)c1 (stereo not drawn) [Compound 15, (E)-2-(2-Fluoro-[1,1′-biphenyl]-4-yl)-N′-(4-nitrobenzylidene)propanehydrazide]
  IC50: 28.6 ± 1.73 µM

## CC(C(=O)NN=Cc1ccccc1N)c1ccc(-c2ccccc2)c(F)c1 (stereo not drawn) [Compound 6, N′-(2-Aminobenzylidene)-2-(2-fluoro-[1,1′-biphenyl]-4-yl)propanehydrazide]
  IC50: 53.7 ± 3.82 µM

## COc1cc(C=NNC(=O)C(C)c2ccc(-c3ccccc3)c(F)c2)cc(OC)c1Br (stereo not drawn) [Compound 22, N′-(4-Bromo-3,5-dimethoxybenzylidene)-2-(2-fluoro-[1,1′-biphenyl]-4-yl)propanehydrazide]
  IC50: 90.7 ± 7.71 µM

## Cc1ccc(C=NNC(=O)C(C)c2ccc(-c3ccccc3)c(F)c2)s1 (stereo not drawn) [Compound 29, 2-(2-Fluoro-[1,1′-biphenyl]-4-yl)-N′-((5-methylthiophen-2-yl)methylene)propanehydrazide]
  IC50: 57.5 ± 4.27 µM

## CSc1ccc(C=NNC(=O)C(C)c2ccc(-c3ccccc3)c(F)c2)cc1 (stereo not drawn) [Compound 26, 2-(2-Fluoro-[1,1′-biphenyl]-4-yl)-N′-(4-(methylthio)benzylidene)propanehydrazide]
  IC50: 78 ± 7.63 µM

## CCOc1cc(C=NNC(=O)C(C)c2ccc(-c3ccccc3)c(F)c2)ccc1OC (stereo not drawn) [Compound 13, N′-(3-Ethoxy-4-methoxybenzylidene)-2-(2-fluoro-[1,1′-biphenyl]-4-yl)propanehydrazide]
  IC50: 81 ± 8.43 µM
